Values joined by “and” are separate entries in the source; they are usually repeats but may differ in a detail not shown here. Equal values may be shown once.
Tested on: U2OS
Assay: Multiplex assay against U2OS
Assay type: toxicity, cell-based
Settings: human
Summary of the method: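 With compound added, live cells were imaged on a CQ1 microscope at 37°C and 5% CO2; staining with Hoechst33342, BioTracker Green Microtubule Cytoskeleton Dye, MitoTracker Red and Annexin V Alexa Fluor 680 had been done at seeding. The CellPathfinder machine-learning gating scheme split cells into Hoechst high-intensity objects or normal cells, normal cells into healthy, pyknosed or fragmented nuclei, and pyknosed cells into mitotic or apoptotic. The tubulin, mitochondrial-mass and membrane-permeability phenotypes are per cents of healthy-nucleus cells.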

[1] = 12 h, 1 µM, compound concentration 1 uM
[2] = 12 h, 10 µM, compound concentration 10 uM
[3] = 24 h, 1 µM, compound concentration 1 uM
[4] = 24 h, 10 µM, compound concentration 10 uM
[5] = 48 h, 1 µM, compound concentration 1 uM
[6] = 48 h, 10 µM, compound concentration 10 uM

SMILES: S=C(NCCCc1c[nH]cn1)NCCCN(Cc1ccc(Cl)c(Cl)c1)c1ccc(Br)cn1
- Population Apoptotic (%) [1]: 75% and 80%
- Population Fragmented Nuclei (%) [1]: 27% and 20%
- Population Healthy Nuclei (%) [1]: 63% and 68%
- Population Hoechst High Intensity Objects (%) [1]: 2% and 3%
- Population Membrane Permeable-Phenotype (%) [1]: 13% and 6%
- Population Mitochondria Different-Phenotype (%) [1]: 2% and 9%
- Population Mitotic Cells (%) [1]: 25% and 20%
- Population Normal (%) [1]: 97% and 96%
- Population Pyknosed Nuclei (%) [1]: 9% and 11%
- Population Tubulin-Different-Phenotype (%) [1]: 6% and 1%
- Total Cell Count [1]: 228 and 93
- Population Apoptotic (%) [2]: 66% and 58%
- Population Fragmented Nuclei (%) [2]: 27% and 24%
- Population Healthy Nuclei (%) [2]: 46%
- Population Hoechst High Intensity Objects (%) [2]: 6% and 0%
- Population Membrane Permeable-Phenotype (%) [2]: 86% and 84%
- Population Mitochondria Different-Phenotype (%) [2]: 26% and 60%
- Population Mitotic Cells (%) [2]: 33% and 41%
- Population Normal (%) [2]: 93% and 100%
- Population Pyknosed Nuclei (%) [2]: 26% and 29%
- Population Tubulin-Different-Phenotype (%) [2]: 83% and 89%
- Total Cell Count [2]: 220 and 82
- Population Apoptotic (%) [3]: 81% and 100%
- Population Fragmented Nuclei (%) [3]: 22% and 30%
- Population Healthy Nuclei (%) [3]: 69% and 65%
- Population Hoechst High Intensity Objects (%) [3]: 3% and 1%
- Population Membrane Permeable-Phenotype (%) [3]: 11% and 7%
- Population Mitochondria Different-Phenotype (%) [3]: 3% and 5%
- Population Mitotic Cells (%) [3]: 18% and 0%
- Population Normal (%) [3]: 96% and 98%
- Population Pyknosed Nuclei (%) [3]: 8% and 4%
- Population Tubulin-Different-Phenotype (%) [3]: 9% and 3%
- Total Cell Count [3]: 285 and 125
- Population Apoptotic (%) [4]: 62% and 60%
- Population Fragmented Nuclei (%) [4]: 33% and 29%
- Population Healthy Nuclei (%) [4]: 38% and 40%
- Population Hoechst High Intensity Objects (%) [4]: 5% and 2%
- Population Membrane Permeable-Phenotype (%) [4]: 59% and 77%
- Population Mitochondria Different-Phenotype (%) [4]: 17% and 32%
- Population Mitotic Cells (%) [4]: 37% and 39%
- Population Normal (%) [4]: 94% and 97%
- Population Pyknosed Nuclei (%) [4]: 28% and 29%
- Population Tubulin-Different-Phenotype (%) [4]: 54% and 64%
- Total Cell Count [4]: 227 and 79
- Population Apoptotic (%) [5]: 83% and 87%
- Population Fragmented Nuclei (%) [5]: 17% and 28%
- Population Healthy Nuclei (%) [5]: 74% and 60%
- Population Hoechst High Intensity Objects (%) [5]: 1% and 0%
- Population Membrane Permeable-Phenotype (%) [5]: 5%
- Population Mitochondria Different-Phenotype (%) [5]: 3%
- Population Mitotic Cells (%) [5]: 16% and 12%
- Population Normal (%) [5]: 98% and 99%
- Population Pyknosed Nuclei (%) [5]: 7% and 11%
- Population Tubulin-Different-Phenotype (%) [5]: 2% and 3%
- Total Cell Count [5]: 409 and 211
- Population Apoptotic (%) [6]: 70% and 73%
- Population Fragmented Nuclei (%) [6]: 43% and 50%
- Population Healthy Nuclei (%) [6]: 8% and 15%
- Population Hoechst High Intensity Objects (%) [6]: 21% and 15%
- Population Membrane Permeable-Phenotype (%) [6]: 46% and 57%
- Population Mitochondria Different-Phenotype (%) [6]: 20% and 42%
- Population Mitotic Cells (%) [6]: 29% and 26%
- Population Normal (%) [6]: 78% and 84%
- Population Pyknosed Nuclei (%) [6]: 47% and 33%
- Population Tubulin-Different-Phenotype (%) [6]: 26% and 57%
- Total Cell Count [6]: 230 and 105

SMILES: CN1CCC(C(=O)c2cccc(NC(=O)c3c(F)cc(F)cc3F)n2)CC1
- Population Apoptotic (%) [1]: 90% and 57%
- Population Fragmented Nuclei (%) [1]: 20%
- Population Healthy Nuclei (%) [1]: 70% and 71%
- Population Hoechst High Intensity Objects (%) [1]: 2% and 1%
- Population Membrane Permeable-Phenotype (%) [1]: 8% and 9%
- Population Mitochondria Different-Phenotype (%) [1]: 3% and 11%
- Population Normal (%) [1]: 97% and 98%
- Population Pyknosed Nuclei (%) [1]: 9% and 7%
- Population Tubulin-Different-Phenotype (%) [1]: 5% and 6%
- Total Cell Count [1]: 218 and 89
- Population Apoptotic (%) [2]: 65% and 64%
- Population Fragmented Nuclei (%) [2]: 27% and 14%
- Population Healthy Nuclei (%) [2]: 63% and 68%
- Population Hoechst High Intensity Objects (%) [2]: 1%
- Population Membrane Permeable-Phenotype (%) [2]: 14% and 15%
- Population Mitochondria Different-Phenotype (%) [2]: 13% and 18%
- Population Mitotic Cells (%) [2]: 34% and 35%
- Population Normal (%) [2]: 98%
- Population Pyknosed Nuclei (%) [2]: 9% and 16%
- Population Tubulin-Different-Phenotype (%) [2]: 12% and 15%
- Total Cell Count [2]: 270 and 103
- Population Apoptotic (%) [3]: 85% and 72%
- Population Fragmented Nuclei (%) [3]: 22% and 18%
- Population Healthy Nuclei (%) [3]: 67% and 71%
- Population Hoechst High Intensity Objects (%) [3]: 2% and 0%
- Population Membrane Permeable-Phenotype (%) [3]: 4% and 6%
- Population Mitochondria Different-Phenotype (%) [3]: 3% and 10%
- Population Mitotic Cells (%) [3]: 14% and 27%
- Population Normal (%) [3]: 97% and 99%
- Population Pyknosed Nuclei (%) [3]: 9%
- Population Tubulin-Different-Phenotype (%) [3]: 3% and 0%
- Total Cell Count [3]: 284 and 113
- Population Apoptotic (%) [4]: 82% and 66%
- Population Fragmented Nuclei (%) [4]: 21% and 15%
- Population Healthy Nuclei (%) [4]: 68%
- Population Hoechst High Intensity Objects (%) [4]: 2% and 5%
- Population Membrane Permeable-Phenotype (%) [4]: 8% and 10%
- Population Mitochondria Different-Phenotype (%) [4]: 9% and 15%
- Population Mitotic Cells (%) [4]: 17% and 33%
- Population Normal (%) [4]: 97% and 94%
- Population Pyknosed Nuclei (%) [4]: 9% and 15%
- Population Tubulin-Different-Phenotype (%) [4]: 5% and 10%
- Total Cell Count [4]: 298 and 126
- Population Apoptotic (%) [5]: 100% and 89%
- Population Fragmented Nuclei (%) [5]: 17% and 29%
- Population Healthy Nuclei (%) [5]: 70% and 57%
- Population Hoechst High Intensity Objects (%) [5]: 2% and 5%
- Population Membrane Permeable-Phenotype (%) [5]: 4% and 12%
- Population Mitochondria Different-Phenotype (%) [5]: 1% and 8%
- Population Mitotic Cells (%) [5]: 0% and 10%
- Population Normal (%) [5]: 97% and 94%
- Population Pyknosed Nuclei (%) [5]: 11% and 13%
- Population Tubulin-Different-Phenotype (%) [5]: 2% and 4%
- Total Cell Count [5]: 394 and 149
- Population Apoptotic (%) [6]: 85%
- Population Fragmented Nuclei (%) [6]: 18% and 15%
- Population Healthy Nuclei (%) [6]: 69%
- Population Hoechst High Intensity Objects (%) [6]: 3%
- Population Membrane Permeable-Phenotype (%) [6]: 8% and 16%
- Population Mitochondria Different-Phenotype (%) [6]: 3% and 10%
- Population Mitotic Cells (%) [6]: 14%
- Population Normal (%) [6]: 96%
- Population Pyknosed Nuclei (%) [6]: 12% and 14%
- Population Tubulin-Different-Phenotype (%) [6]: 3% and 8%
- Total Cell Count [6]: 398 and 189
